Here are results for seven compounds from ChEMBL document CHEMBL4321801, “Anti-prion Butenolides and Diphenylpropanones from the Australian Ascidian Polycarpa procera” (J Nat Prod, 2019).

Test [1] in a line: Anti-prion activity against [PSI+] protein in Saccharomyces cerevisiae STRg6 measured after 24 hrs by fluorimetry analysis. In outline:
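Whole-cell yeast assay for curing of the [PSI+] prion, which depends on compound uptake across the cell membrane. EC50 (μM) reported ± SE. Guanabenz was run as the positive control.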

The next test has as its system Saccharomyces cerevisiae. The experiment in a line: Anti-prion activity against [URE3] protein in Saccharomyces cerevisiae SB34 at 100 uM measured after 24 hrs by fluorimetry analysis. In outline: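 Whole-cell yeast assay for curing of the [URE3] prion at a single concentration of 100 μM, scored as yes/no curing. Guanabenz was run as the positive control.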

Molecules are shown by their SMILES. Active and inactive are the calls of the source. No cut-off for these calls is given here.

In test [1], `N=C(N)N/N=C/c1c(Cl)cccc1Cl` [GUANABENZ] registered an EC50 of 26 µM. The result in the test on Saccharomyces cerevisiae was Active.
On the same counts, the results for `COc1ccc(C[C@@H]2OC(=O)C(O)=C2c2cc(Br)c(O)c(Br)c2)cc1Br` are 23 µM and “Active”.
Taken in the same sequence, the figures for `COc1c(Br)cc(C[C@H](O)C(=O)c2cc(Br)c(O)c(Br)c2)cc1Br` were 33 µM and “Active”.
Taken in the same sequence, the figures for `COc1c(Br)cc(C[C@@H]2OC(=O)C(O)=C2c2cc(Br)c(O)c(Br)c2)cc1Br` were 34 µM and “Active”.
With `COC1=C(c2cc(Br)c(O)c(Br)c2)[C@H](Cc2cc(Br)c(OC)c(Br)c2)OC1=O`, it took 67 µM to reach a half-maximal effect in test [1] (EC50). In addition, in the test with Saccharomyces cerevisiae, the result was Active.
With `COc1ccc(C[C@H](O)C(=O)c2cc(Br)c(O)c(Br)c2)cc1Br`, the EC50 in test [1] was found to be 29 µM. The outcome with Saccharomyces cerevisiae was Active.
On the same counts, the results for `COC1=C(c2cc(Br)c(O)c(Br)c2)[C@H](Cc2ccc(OC)c(Br)c2)OC1=O` are 65 µM and “Active”.

In general, EC50 refers to the concentration needed to bring the measured effect to its halfway point. Read a high EC50 as weaker potency.
